In ChEMBL document CHEMBL2407075, “Sulphonamido-quinoxalines: search for anticancer agent” (Eur J Med Chem, 2013):

Tests used:
[1] = Oral bioavailability in human; format: ADME, organism-based; settings: in silico prediction
T47D = experiment: Growth inhibition of human T47D cells at 10 uM after 48 hrs by sulforhodamine B assay; format: functional; settings: read-out: GI
Method in brief: (§1)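 Single-dose screen at 10 µM across the NCI 60 panel. Cells in RPMI 1640 with 5% FBS and 2 mM L-glutamine, plated at 5000–40,000/well and preincubated 24 h at 37 °C, 5% CO2. Drug in DMSO, 48 h exposure. Fixed with TCA, stained with SRB, A515 read. Percent growth is taken relative to untreated control, and inhibition is 100 minus growth.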

UO-31 = experiment: Growth inhibition of human UO31 cells at 10 uM after 48 hrs by sulforhodamine B assay; format: functional; settings: UO-31, 48 h, read-out: GI; method in brief: as §1
SN12C = experiment: Growth inhibition of human SN12C cells at 10 uM after 48 hrs by sulforhodamine B assay; format: functional; settings: read-out: GI; method in brief: as §1
CAKI-1 = experiment: Growth inhibition of human CAKI-1 cells at 10 uM after 48 hrs by sulforhodamine B assay; format: functional; settings: CAKI-1, 48 h, read-out: GI
Method in brief: (§2)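 Single-dose NCI-60 prescreen at 10 µM for 48 h at 37 °C and 5% CO2, using cells grown in RPMI 1640 with 5% FBS and 2 mM glutamine. Protein was measured by SRB after TCA fixation: 10% final for adherent lines, 16% for suspension lines. Absorbance was read at 515 nm. Percent growth inhibition was obtained by subtracting percent growth from 100.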

ACHN = experiment: Growth inhibition of human ACHN cells at 10 uM after 48 hrs by sulforhodamine B assay; format: functional; settings: read-out: GI; method in brief: as §2
SK-OV-3 = experiment: Growth inhibition of human SKOV3 cells at 10 uM after 48 hrs by sulforhodamine B assay; format: functional; settings: SK-OV-3, 48 h, read-out: GI; method in brief: as §1
786-0 = experiment: Growth inhibition of human 786-0 cells at 10 uM after 48 hrs by sulforhodamine B assay; format: functional; settings: 786-0, 48 h, read-out: GI; method in brief: as §2
[2] = Growth inhibition of human NCI-ADR-RES cells at 10 uM after 48 hrs by sulforhodamine B assay; format: functional; settings: read-out: GI; method in brief: as §1
OVCAR-4 = experiment: Growth inhibition of human OVCAR4 cells at 10 uM after 48 hrs by sulforhodamine B assay; format: functional; settings: OVCAR-4, 48 h, read-out: GI; method in brief: as §1
OVCAR-5 = experiment: Growth inhibition of human OVCAR5 cells at 10 uM after 48 hrs by sulforhodamine B assay; format: functional; settings: OVCAR-5, 48 h, read-out: GI; method in brief: as §1
OVCAR-3 = experiment: Growth inhibition of human OVCAR3 cells at 10 uM after 48 hrs by sulforhodamine B assay; format: functional; settings: OVCAR-3, 48 h, read-out: GI; method in brief: as §1
MDA-MB-435 = experiment: Growth inhibition of human MDA-MB-435 cells at 10 uM after 48 hrs by sulforhodamine B assay; format: functional; settings: MDA-MB-435, 48 h, read-out: GI; method in brief: as §1
SK-MEL-2 = experiment: Growth inhibition of human SK-MEL-2 cells at 10 uM after 48 hrs by sulforhodamine B assay; format: functional; settings: SK-MEL-2, 48 h, read-out: GI; method in brief: as §1
M14 = experiment: Growth inhibition of human M14 cells at 10 uM after 48 hrs by sulforhodamine B assay; format: functional; settings: M14, 48 h, read-out: GI; method in brief: as §1
SNB-19 = experiment: Growth inhibition of human SNB19 cells at 10 uM after 48 hrs by sulforhodamine B assay; format: functional; settings: SNB-19, 48 h, read-out: GI; method in brief: as §1
SNB-75 = experiment: Growth inhibition of human SNB75 cells at 10 uM after 48 hrs by sulforhodamine B assay; format: functional; settings: SNB-75, 48 h, read-out: GI; method in brief: as §1
SF-539 = experiment: Growth inhibition of human SF539 cells at 10 uM after 48 hrs by sulforhodamine B assay; format: functional; settings: SF-539, 48 h, read-out: GI; method in brief: as §1
SW-620 = experiment: Growth inhibition of human SW620 cells at 10 uM after 48 hrs by sulforhodamine B assay; format: functional; settings: SW-620, 48 h, read-out: GI; method in brief: as §1
HT-29 = experiment: Growth inhibition of human HT-29 cells at 10 uM after 48 hrs by sulforhodamine B assay; format: functional; settings: HT-29, 48 h, read-out: GI
Method in brief: (§3)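 NCI-60 one-dose primary screen at a single 10 µM concentration. Cells in RPMI 1640 with 5% FBS, preincubated 24 h at 37 °C, 5% CO2. Drug exposure 48 h, then TCA fixation, SRB staining and absorbance at 515 nm. Percent growth calculated against time-zero and untreated control wells, then converted to percent growth inhibition.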

KM12 = experiment: Growth inhibition of human KM12 cells at 10 uM after 48 hrs by sulforhodamine B assay; format: functional; settings: KM12, 48 h, read-out: GI; method in brief: as §1
HCT-116 = experiment: Growth inhibition of human HCT116 cells at 10 uM after 48 hrs by sulforhodamine B assay; format: functional; settings: HCT-116, 48 h, read-out: GI; method in brief: as §3
HCT-15 = experiment: Growth inhibition of human HCT15 cells at 10 uM after 48 hrs by sulforhodamine B assay; format: functional; settings: HCT-15, 48 h, read-out: GI; method in brief: as §3
NCI-H522 = experiment: Growth inhibition of human NCI-H522 cells at 10 uM after 48 hrs by sulforhodamine B assay; format: functional; settings: NCI-H522, 48 h, read-out: GI; method in brief: as §1
COLO 205 = experiment: Growth inhibition of human COLO205 cells at 10 uM after 48 hrs by sulforhodamine B assay; format: functional; settings: COLO 205, 48 h, read-out: GI; method in brief: as §2
NCI-H322M = experiment: Growth inhibition of human NCI-H322M cells at 10 uM after 48 hrs by sulforhodamine B assay; format: functional; settings: read-out: GI; method in brief: as §1
NCI-H460 = experiment: Growth inhibition of human NCI-H460 cells at 10 uM after 48 hrs by sulforhodamine B assay; format: functional; settings: NCI-H460, 48 h, read-out: GI; method in brief: as §1
NCI-H226 = experiment: Growth inhibition of human NCI-H226 cells at 10 uM after 48 hrs by sulforhodamine B assay; format: functional; settings: NCI-H226, 48 h, read-out: GI; method in brief: as §1
NCI-H23 = experiment: Growth inhibition of human NCI-H23 cells at 10 uM after 48 hrs by sulforhodamine B assay; format: functional; settings: NCI-H23, 48 h, read-out: GI; method in brief: as §1
SR = experiment: Growth inhibition of human SR cells at 10 uM after 48 hrs by sulforhodamine B assay; format: functional; settings: read-out: GI; method in brief: as §1
MOLT-4 = experiment: Growth inhibition of human MOLT4 cells at 10 uM after 48 hrs by sulforhodamine B assay; format: functional; settings: MOLT-4, 48 h, read-out: GI; method in brief: as §1
RPMI-8226 = experiment: Growth inhibition of human RPMI8226 cells at 10 uM after 48 hrs by sulforhodamine B assay; format: functional; settings: RPMI-8226, 48 h, read-out: GI; method in brief: as §1
CCRF-CEM = experiment: Growth inhibition of human CCRF-CEM cells at 10 uM after 48 hrs by sulforhodamine B assay; format: functional; settings: read-out: GI; method in brief: as §2
HL-60(TB) = experiment: Growth inhibition of human HL-60(TB) cells at 10 uM after 48 hrs by sulforhodamine B assay; format: functional; settings: HL-60, 48 h, read-out: GI
Method in brief: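 Single-dose NCI-60 primary screen at 10 µM, 48 h exposure, SRB read-out. Growth percentage of treated versus untreated cells was recorded and given as percent inhibition by subtraction.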

Question: Which bioavailability [1] does the source give for O=S(=O)(Nc1ccccn1)c1ccc2nc(-c3ccccc3)c(-c3ccccc3)nc2c1 here?
Answer: The bioavailability was 100%.

Question: And the inhibition of growth at 10 µM (T47D)?
Answer: The inhibition of growth at 10 µM was 81.1%.

Question: And the inhibition of growth at 10 µM (UO-31)?
Answer: The inhibition of growth at 10 µM was 45.2%.

Question: What about the inhibition of growth at 10 µM (SN12C) of the same compound?
Answer: The inhibition of growth at 10 µM was 38.5%.

Question: And the inhibition of growth at 10 µM (CAKI-1)?
Answer: The inhibition of growth at 10 µM was 54.1%.

Question: What about the inhibition of growth at 10 µM (ACHN) of the same compound?
Answer: Its inhibition of growth at 10 µM is 34.3%.

Question: And the inhibition of growth at 10 µM (SK-OV-3)?
Answer: Its inhibition of growth at 10 µM is 44.9%.

Question: And the inhibition of growth at 10 µM (786-0)?
Answer: Its inhibition of growth at 10 µM is 99.2%.

Question: What about the inhibition of growth at 10 µM [2] of the same compound?
Answer: The inhibition of growth at 10 µM was 73.2%.

Question: And the inhibition of growth at 10 µM (OVCAR-4)?
Answer: The inhibition of growth at 10 µM was 40.1%.

Question: And the inhibition of growth at 10 µM (OVCAR-5)?
Answer: Its inhibition of growth at 10 µM is 24.3%.

Question: And the inhibition of growth at 10 µM (OVCAR-3)?
Answer: The inhibition of growth at 10 µM was 48.9%.

Question: What about the inhibition of growth at 10 µM (MDA-MB-435) of the same compound?
Answer: Its inhibition of growth at 10 µM is 54.2%.

Question: What about the inhibition of growth at 10 µM (SK-MEL-2) of the same compound?
Answer: The inhibition of growth at 10 µM was 39.3%.

Question: And the inhibition of growth at 10 µM (M14)?
Answer: The inhibition of growth at 10 µM was 62.8%.

Question: What about the inhibition of growth at 10 µM (SNB-19) of the same compound?
Answer: The inhibition of growth at 10 µM was 43.6%.

Question: And the inhibition of growth at 10 µM (SNB-75)?
Answer: Its inhibition of growth at 10 µM is 61.8%.

Question: And the inhibition of growth at 10 µM (SF-539)?
Answer: The inhibition of growth at 10 µM was 61.9%.

Question: And the inhibition of growth at 10 µM (SW-620)?
Answer: The inhibition of growth at 10 µM was 47.9%.

Question: And the inhibition of growth at 10 µM (HT-29)?
Answer: The inhibition of growth at 10 µM was 81.7%.

Question: And the inhibition of growth at 10 µM (KM12)?
Answer: Its inhibition of growth at 10 µM is 61.5%.

Question: And the inhibition of growth at 10 µM (HCT-116)?
Answer: Its inhibition of growth at 10 µM is 72.1%.

Question: And the inhibition of growth at 10 µM (HCT-15)?
Answer: Its inhibition of growth at 10 µM is 62.4%.

Question: And the inhibition of growth at 10 µM (NCI-H522)?
Answer: Its inhibition of growth at 10 µM is 65.6%.

Question: What about the inhibition of growth at 10 µM (COLO 205) of the same compound?
Answer: Its inhibition of growth at 10 µM is 54.2%.

Question: What about the inhibition of growth at 10 µM (NCI-H322M) of the same compound?
Answer: The inhibition of growth at 10 µM was 59.4%.

Question: What about the inhibition of growth at 10 µM (NCI-H460) of the same compound?
Answer: Its inhibition of growth at 10 µM is 63.4%.

Question: And the inhibition of growth at 10 µM (NCI-H226)?
Answer: Its inhibition of growth at 10 µM is -1.38%.

Question: What about the inhibition of growth at 10 µM (NCI-H23) of the same compound?
Answer: The inhibition of growth at 10 µM was 46.5%.

Question: What about the inhibition of growth at 10 µM (SR) of the same compound?
Answer: The inhibition of growth at 10 µM was -3.25%.

Question: And the inhibition of growth at 10 µM (MOLT-4)?
Answer: Its inhibition of growth at 10 µM is 86.8%.

Question: And the inhibition of growth at 10 µM (RPMI-8226)?
Answer: The inhibition of growth at 10 µM was 89.9%.

Question: And the inhibition of growth at 10 µM (CCRF-CEM)?
Answer: Its inhibition of growth at 10 µM is 70.7%.

Question: And the inhibition of growth at 10 µM (HL-60(TB))?
Answer: The inhibition of growth at 10 µM was 80.7%.
